Assay results: ChEMBL document CHEMBL1641563, “Synthesis and antihyperglycemic activity of phenolic C-glycosides” (2011)

Key:
Format in all cases: functional
Rattus norvegicus [1] = test: Antihyperglycemic activity against streptozotocin-induced Sprague-Dawley albino rat diabetic model assessed as area under the 0 to 24 hrs blood glucose response curve (0-24 hrs AUC) at 25 mg/kg, po after 48 hrs by glucometer
Outline: (§1)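 Male Sprague–Dawley rats, fasted overnight, received STZ 60 mg/kg ip in 0.1 M citrate pH 4.5. Rats with glucose 140–270 mg/dl at 48 h were used, n = 5 per group. Compound was given at 25 mg/kg orally in 1.0% gum acacia, with vehicle controls, and a sucrose load of 2.5 g/kg followed 30 min later. Glucose was read by glucometer at 1–6 h and 24 h. Percent activity came from AUC versus control, with Dunnett's test.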

Rattus norvegicus [2] = test: Antihyperglycemic activity against streptozotocin-induced Sprague-Dawley albino rat diabetic model assessed as reduction in blood glucose at 25 mg/kg, po after 24 hrs; set-up: scale not given: the % may be the effect or the level left; outline: as §1
L6 = test: Antihyperglycemic activity against rat L6 cells assessed as increase in glucose uptake by liquid scintillation counting; set-up: concentration or dose not given beside the values
Outline: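 L6 myoblasts were grown in DMEM with 10% FBS, then differentiated into myotubes for 7–8 days in 2% FBS. Myotubes were treated with compound at 10 or 50 µM for 18 h and washed in Krebs–Ringer HEPES. Uptake of 2-deoxy-[3H]-D-glucose (3 µCi, plus 20 µM unlabelled) was measured over 15 min. Non-specific uptake was taken with 10 µM cytochalasin B. Counts (cpm/well) were compared with controls.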

Rattus norvegicus [3] = test: Antihyperglycemic activity against streptozotocin-induced Sprague-Dawley albino rat diabetic model assessed as area under the 0 to 5 hrs blood glucose response curve (0-5 hrs AUC) at 25 mg/kg, po after 48 hrs by glucometer; outline: as §1

| SMILES | Activity (Rattus norvegicus [1]) [%] | Activity (Rattus norvegicus [2]) [%] | Activity (L6) [%] | Activity (Rattus norvegicus [3]) [%] |
| --- | --- | --- | --- | --- |
| O=C(CCc1ccccc1)c1c(O)cc(O)c([C@@H]2O[C@H](CO)[C@@H](O)[C@H](O)[C@H]2O)c1O | 26.5 | 26.5 | 11.6 | 22.3 |
| O=C1Oc2c(ccc(O)c2[C@@H]2O[C@H](CO)[C@@H](O)[C@H](O)[C@H]2O)/C1=C\c1ccc(O)cc1 | 29 |  | 16 | 17.2 |
| CN(C)C(=N)NC(=N)N [METFORMIN] | 24.1 |  | 19.4 | 27.2 |
| OC[C@H]1O[C@@H](c2c(O)cccc2O)[C@H](O)[C@@H](O)[C@@H]1O | 22.3 |  |  | 12.7 |
| O=C1c2c(cc(O)c([C@@H]3O[C@H](CO)[C@@H](O)[C@H](O)[C@H]3O)c2O)OC(c2ccc(O)c(O)c2)C1O (stereo not given in full) | 12.8 |  | 10.2 | 17.6 |
| O=c1c(O)c(-c2ccc(O)c(O)c2)oc2cc(O)c([C@@H]3O[C@H](CO)[C@@H](O)[C@H](O)[C@H]3O)c(O)c12 | 8.56 |  |  | 15.6 |
| O=C(CC(O)c1ccc(O)c(O)c1)c1ccc(O)c([C@@H]2O[C@H](CO)[C@@H](O)[C@H](O)[C@H]2O)c1O (stereo not given in full) | 19.5 |  |  | 20 |
| O=C1c2c(cc(O)c([C@@H]3O[C@H](CO)[C@@H](O)[C@H](O)[C@H]3O)c2O)OC(c2ccc(O)cc2)C1O (stereo not given in full) | 23.8 | 23.8 |  | 23.8 |
| CC(=O)c1c(O)cc(O)c([C@@H]2O[C@H](CO)[C@@H](O)[C@H](O)[C@H]2O)c1O | 20.9 |  | 15.3 | 18 |
| COC(=O)c1c(O)cc(O)c([C@@H]2O[C@H](CO)[C@@H](O)[C@H](O)[C@H]2O)c1O | 2.9 |  |  | 7.27 |
| COC(=O)c1c(O)c([C@@H]2O[C@H](CO)[C@@H](O)[C@H](O)[C@H]2O)c(O)c([C@@H]2O[C@H](CO)[C@@H](O)[C@H](O)[C@H]2O)c1O | 7.78 |  | 10.8 | 11.5 |
| COc1cc(OC)c([C@@H]2O[C@H](CO)[C@@H](O)[C@H](O)[C@H]2O)c(OC)c1C(=O)/C=C/c1ccc(C(C)C)cc1 | 33.6 | 33.6 |  | 34.9 |
| O=C1CC(c2ccc(O)cc2)Oc2cc(O)c([C@@H]3O[C@H](CO)[C@@H](O)[C@H](O)[C@H]3O)c(O)c21 (stereo not given in full) | 15.1 |  | 12.2 | 8.41 |
| O=C1c2ccc(O)c([C@@H]3O[C@H](CO)[C@@H](O)[C@H](O)[C@H]3O)c2OC1(O)Cc1ccc(O)cc1 (stereo not given in full) | 7.9 |  |  | 1.99 |
| O=c1cc(-c2ccc(O)c(O)c2)oc2c([C@@H]3O[C@H](CO)[C@@H](O)[C@H](O)[C@H]3O)c(O)ccc12 | 16.1 |  |  | 14.3 |
| O=c1c(O)c(-c2ccc(O)cc2)oc2cc(O)c([C@@H]3O[C@H](CO)[C@@H](O)[C@H](O)[C@H]3O)c(O)c12 | 23.5 |  | 12.2 | 16.7 |
| OC[C@H]1O[C@@H](c2c(O)ccc3cc(Cc4ccc(O)cc4)oc23)[C@H](O)[C@@H](O)[C@@H]1O | 11.2 |  |  | 9.78 |
